A selection: hits, their analogues and other compounds. The true share with any hit is near 3.4%.
PolyA inh: polyadenylation inhibitors in yeast reporter cells, primary screen, luminescence, S. cerevisiae | S. cerevisiae SKY197-pL101 polyadenylation reporter, beta-gal luminescence; efflux-impaired pdr1/pdr3 knockout yeast; score 100 = 6 SD above DMSO | 300,000 tested, 0.02% active | activity score, % at 12 µM;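 active = lowest replicate activity score at least 50, where 100 means six control SD above control mean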;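 note: yeast exposed to compound for 9 h at 30 °C; higher score means more reporter readthrough which indicates perturbed polyadenylation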
AHR act: AHR activators, primary screen, cell-based, luminescence, luciferase reporter, human | 320,000 tested, 2.5% active | Aryl hydrocarbon receptor (Homo sapiens), P35869 | activation, % at 5 µM | AHR-responsive luciferase reporter cells | AID 2796, 2010; in the data active = activation above about 47%
Arrestin-AP2 inh: inhibitors of beta-arrestin/AP2 binding, primary screen, biochemical, GPCR trafficking, flow cytometry | beta-arrestin 1 C-terminal peptide binding to AP2 beta2-adaptin appendage (human) | FITC-arrestin peptide / GST-AP2 beads; AP2 beta2 appendage carries R879A mutation | inhibition, % at 10 µM | 340,000 tested, 0.31% active;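 active = inhibition above a set limit, near 3 SD of compounds lacking own fluorescence, cut at about 54% in these data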
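Material – AP2 appendage R879A on GSH beads · Buffer or medium – PBS with 0.05% Tween 20 and 0.1% BSA · Probe or stimulus – fluorescein-tagged arrestin peptide at 50 nM final · Incubation – compound with beads 12 min RT, then probe 1 h RT · Detection – high-throughput flow cytometry of beads, ex 488, em 535 nm · Evaluation – percent response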
UCH37 DUB inh: inhibitors of human UCH37 deubiquitinase, primary screen, biochemical, Ub-AMC cleavage, fluorescence; 330,000 tested, 0.33% active; AID 588478, 2011; purified proteasome/UCH37; Ubiquitin carboxyl-terminal hydrolase isozyme L5 (Homo sapiens), Q9Y5K5; inhibition, % (concentration not given with the values);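 active = mean inhibition over replicate wells above about 20%, limit read from the data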
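Material: Human UCH37 enzyme supplied as purified proteasome complex | Schedule: 30 min preincubation with enzyme, 25 min cleavage at room temperature | Detection: AMC fluorescence 355/460 nm | Measure: % inhibition of Ub-AMC cleavage fluorescence | Controls: Wells without proteasome as full block, compound-free enzyme plus substrate as uninhibited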
A3A deaminase: APOBEC3A ssDNA deaminase inhibitors, primary screen, selectivity assay for APOBEC3G inhibitor project, biochemical, FAM/TAMRA oligo cleavage fluorescence | DNA dC->dU-editing enzyme APOBEC-3A (Homo sapiens), P31941 | recombinant A3A, FAM/TAMRA ssDNA deamination fluorescence | inhibition, % at 20 µM | 330,000 tested, 0.41% active;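 active = at least 40% inhibition at 20 µM here, with at most 30% in a related deaminase screen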
APOBEC3G inh: APOBEC3G DNA deaminase inhibitors, primary screen, biochemical, fluorescence, single-stranded DNA substrate, uHTS; inhibition, % at 20 µM; 330,000 tested, 0.28% active; recombinant A3G, ssDNA deamination FAM/TAMRA fluorescence; DNA dC->dU-editing enzyme APOBEC-3G (Homo sapiens), Q9HC16;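 active = inhibition of at least 40% at 20 µM, with no more than 30% in the related APOBEC3A deaminase screen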
Hits are given with their value; - = inactive; . = no result given.

SMILES | PolyA inh | AHR act | Arrestin-AP2 inh | UCH37 DUB inh | A3A deaminase | APOBEC3G inh
O=C(Cc1n[nH]c(=O)c2ccccc12)NN=Cc1cc2c(cc1Cl)OCO2 | . | . | . | - | . | .
O=C(O)CN1C(=O)/C(=C\c2cc(Br)ccc2OCc2ccc([N+](=O)[O-])cc2)SC1=S | - | - | - | 20 | - | -
Cc1ccc(N=C2NC(=O)CS2)cc1 | - | - | - | - | - | -
CCc1n[nH]c(=S)n1/N=C/c1ccccc1OCc1ccc(Cl)cc1 | - | 66.5 | - | . | - | -
CC(Cn1nnc([N+](=O)[O-])n1)=NNC(=O)c1ccc(Cl)c(Cl)c1 | . | . | . | - | . | .
COC(=O)C1=C(NC(=O)COc2ccc3ccccc3c2)CCS1 | - | - | - | - | - | -
COc1cc2c(cc1OC)C(c1ccccc1)N(C(=O)CCl)CC2 (stereo not drawn) | - | - | - | - | - | -
O=C(C1=NN[C@@H]2C(=O)N(c3cccc(F)c3)C(=O)[C@H]12)c1ccc2ccccc2n1 | - | 98.7 | - | . | - | -
CC(C)Cc1nnc(NC(=O)CCC(=O)Nc2ccccc2)s1 | - | - | - | - | - | -
Cc1cc(-c2csc(Nc3ccccn3)n2)ccc1F | - | 65 | - | - | - | -
CC(=NN=c1scc(C)n1Cc1ccco1)c1cccc([N+](=O)[O-])c1 | . | . | . | - | . | .
CC(C)C[C@H](CO)Nc1nc(Nc2cccc(Cl)c2)c2ncn(C(C)C)c2n1 | - | - | - | - | - | -
CC(NC(=O)/C(C#N)=C/c1ccc(N2CCOCC2)cc1)c1ccccc1 (stereo not drawn) | - | 47 | - | - | - | -
Cc1ccc(C=NNC(=O)Cc2c[nH]c3ccccc23)c(C)c1 | . | . | . | - | . | .
O=C(NC(=S)NC1CCS(=O)(=O)C1)c1ccccc1 (stereo not drawn) | - | - | - | - | - | -
CCCCn1c(O)c(N=NC(=O)c2ccco2)c2ccccc21 | - | 76 | - | - | - | -
O=C(N/N=C/c1cccs1)c1cc(-c2cccc3ccccc23)n[nH]1 | - | 48 | - | . | - | -
CC(C)c1ccc(CNc2ccc3c(c2)ncn3C)cc1 | - | 63 | - | - | - | -
CN(C)c1ccc(C=NN2CCN(Cc3ccccc3Cl)CC2)cc1 | . | . | . | - | . | .
Cc1ccc(C(=O)Nc2cc(Cl)ccc2OC(=O)c2ccc(C)cc2)cc1 | - | 53 | . | - | - | -
O=c1cc(-c2ccccc2)[nH]c2ccc(F)cc12 | - | 58 | - | - | . | .
COc1ccc(-c2cc(C(F)(F)F)nc(N)n2)cc1 | - | - | - | - | - | -
O=[N+]([O-])c1cccc(-c2ccc(/C=N/NC(=S)Nc3ccccc3)o2)c1 | - | 64.8 | - | . | - | -
Cc1cc(Nc2ccc(C)c(Br)c2)n2nc(C)nc2n1 | - | 61 | - | - | - | -
CCCCn1c(O)c(/C=C2\C=NN=C2c2ccccc2)sc1=S | - | 66 | - | - | - | -
SMILES | PolyA inh | AHR act | Arrestin-AP2 inh | UCH37 DUB inh | A3A deaminase | APOBEC3G inh
O=C(O)COc1ccc(C=NNc2nc(Nc3ccccc3)nc(N3CCCCC3)n2)cc1 | . | . | . | - | . | .
CN(C)C1=NC(=O)/C(=C/c2ccc(-c3ccc(S(N)(=O)=O)cc3)o2)S1 | - | - | . | . | - | -
Cc1ccc2ncnc(Nc3ccc(C)c(C)c3)c2c1 | - | 50.2 | - | - | - | -
COC(=O)N/N=C/c1cn(Cc2c(Cl)cccc2Cl)c2ccccc12 | - | 63.9 | - | . | - | -
N#C/C(=C/c1ccc(N2CCCCCC2)o1)c1cccc(F)c1 | - | - | - | - | - | -
Cc1ccc(C=NNC(=O)c2c(C)nc3ccc(Br)cn23)cc1 | . | . | . | - | . | .
CCn1nc(C)c(CNC(=O)Nc2ccc3c(c2)OCO3)c1C | - | 68 | - | - | - | -
c1ccc(C2=NNC(=NC3CC3)SC2)cc1 | - | - | - | - | - | -
Cc1cccc(C(=O)O/N=C(\N)c2ccc(Cl)cc2)c1 | - | 55.2 | - | - | - | -
CC(=NNS(=O)(=O)c1ccc(Cl)cc1)c1cccc(NC(=O)c2ccc(Cl)cc2Cl)c1 | . | . | . | - | . | .

Bioassay records deposited in PubChem by several laboratories.
